Assay results as given in ChEMBL document CHEMBL1147539, “Synthesis and biological evaluation of novel, selective, nonsteroidal glucocorticoid receptor antagonists” (Bioorg Med Chem Lett, 2004).
pIC50: −log10 of the molar value.

How the values were obtained:
[1] = target: T1, Glucocorticoid receptor (Homo sapiens, UniProt P04150); assay: Displacement of [3H]dexamethasone from human Glucocorticoid receptor (GR); Value ranges from 378-814 nM
T1 sequence (P04150 whole entry): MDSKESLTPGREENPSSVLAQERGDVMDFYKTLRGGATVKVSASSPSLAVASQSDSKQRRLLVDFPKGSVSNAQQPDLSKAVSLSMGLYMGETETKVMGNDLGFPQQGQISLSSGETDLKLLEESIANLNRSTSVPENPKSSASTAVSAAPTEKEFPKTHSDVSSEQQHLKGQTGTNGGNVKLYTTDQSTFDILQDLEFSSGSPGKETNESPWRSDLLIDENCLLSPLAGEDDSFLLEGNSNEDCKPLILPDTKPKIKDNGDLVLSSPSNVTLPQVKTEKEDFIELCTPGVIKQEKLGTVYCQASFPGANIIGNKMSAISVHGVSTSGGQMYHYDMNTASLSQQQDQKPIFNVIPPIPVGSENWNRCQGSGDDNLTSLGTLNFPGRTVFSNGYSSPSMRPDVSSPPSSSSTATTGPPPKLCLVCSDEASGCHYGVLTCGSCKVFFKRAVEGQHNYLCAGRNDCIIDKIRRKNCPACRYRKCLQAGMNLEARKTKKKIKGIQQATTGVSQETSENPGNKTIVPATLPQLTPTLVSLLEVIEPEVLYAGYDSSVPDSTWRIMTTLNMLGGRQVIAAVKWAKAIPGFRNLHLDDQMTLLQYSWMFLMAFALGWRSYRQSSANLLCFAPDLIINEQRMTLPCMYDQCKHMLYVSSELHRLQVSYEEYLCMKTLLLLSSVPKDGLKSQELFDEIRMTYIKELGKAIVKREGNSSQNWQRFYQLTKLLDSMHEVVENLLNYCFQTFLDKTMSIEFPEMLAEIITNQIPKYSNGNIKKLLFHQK

[2] = target: T2, Progesterone receptor (Homo sapiens, UniProt P06401); assay: Displacement of [3H]progesterone from human Progesterone receptor
T2 sequence (P06401 whole entry): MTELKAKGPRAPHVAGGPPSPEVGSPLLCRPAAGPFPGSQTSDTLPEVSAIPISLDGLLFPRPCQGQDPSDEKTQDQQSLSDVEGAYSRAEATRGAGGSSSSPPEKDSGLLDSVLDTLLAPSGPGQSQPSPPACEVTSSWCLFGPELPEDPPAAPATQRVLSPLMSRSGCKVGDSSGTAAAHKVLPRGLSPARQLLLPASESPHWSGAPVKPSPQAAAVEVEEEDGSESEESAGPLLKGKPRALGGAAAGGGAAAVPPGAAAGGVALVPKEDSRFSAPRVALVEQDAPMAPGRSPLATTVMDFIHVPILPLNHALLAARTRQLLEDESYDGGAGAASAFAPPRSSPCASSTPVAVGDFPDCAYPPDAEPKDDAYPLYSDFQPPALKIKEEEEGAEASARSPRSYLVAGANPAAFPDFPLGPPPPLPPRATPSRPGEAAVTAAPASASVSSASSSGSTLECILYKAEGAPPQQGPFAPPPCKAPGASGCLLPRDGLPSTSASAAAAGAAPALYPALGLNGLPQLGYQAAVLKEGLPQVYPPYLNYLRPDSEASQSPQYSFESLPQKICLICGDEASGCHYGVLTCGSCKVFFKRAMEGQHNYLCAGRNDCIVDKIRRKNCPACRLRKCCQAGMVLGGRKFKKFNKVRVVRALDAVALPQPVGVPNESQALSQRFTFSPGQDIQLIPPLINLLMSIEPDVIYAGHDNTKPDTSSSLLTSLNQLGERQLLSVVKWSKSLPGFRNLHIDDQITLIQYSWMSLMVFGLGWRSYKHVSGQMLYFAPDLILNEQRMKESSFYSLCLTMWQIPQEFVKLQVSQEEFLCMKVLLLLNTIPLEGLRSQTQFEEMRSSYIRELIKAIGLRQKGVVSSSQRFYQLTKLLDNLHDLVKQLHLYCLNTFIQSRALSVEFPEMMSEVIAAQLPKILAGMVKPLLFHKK
How it was run: (§1)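 Human steroid receptor (PR, MR, AR, ERα) binding measured by radioligand displacement, with IC50s determined in duplicate. Values without a range come from a single experiment, and values with a range are geometric means of repeat experiments.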

[3] = target: T3, Mineralocorticoid receptor (Homo sapiens, UniProt P08235); assay: Displacement of [3H]aldosterone from human Mineralocorticoid receptor; how it was run: as §1
T3 sequence (P08235 whole entry): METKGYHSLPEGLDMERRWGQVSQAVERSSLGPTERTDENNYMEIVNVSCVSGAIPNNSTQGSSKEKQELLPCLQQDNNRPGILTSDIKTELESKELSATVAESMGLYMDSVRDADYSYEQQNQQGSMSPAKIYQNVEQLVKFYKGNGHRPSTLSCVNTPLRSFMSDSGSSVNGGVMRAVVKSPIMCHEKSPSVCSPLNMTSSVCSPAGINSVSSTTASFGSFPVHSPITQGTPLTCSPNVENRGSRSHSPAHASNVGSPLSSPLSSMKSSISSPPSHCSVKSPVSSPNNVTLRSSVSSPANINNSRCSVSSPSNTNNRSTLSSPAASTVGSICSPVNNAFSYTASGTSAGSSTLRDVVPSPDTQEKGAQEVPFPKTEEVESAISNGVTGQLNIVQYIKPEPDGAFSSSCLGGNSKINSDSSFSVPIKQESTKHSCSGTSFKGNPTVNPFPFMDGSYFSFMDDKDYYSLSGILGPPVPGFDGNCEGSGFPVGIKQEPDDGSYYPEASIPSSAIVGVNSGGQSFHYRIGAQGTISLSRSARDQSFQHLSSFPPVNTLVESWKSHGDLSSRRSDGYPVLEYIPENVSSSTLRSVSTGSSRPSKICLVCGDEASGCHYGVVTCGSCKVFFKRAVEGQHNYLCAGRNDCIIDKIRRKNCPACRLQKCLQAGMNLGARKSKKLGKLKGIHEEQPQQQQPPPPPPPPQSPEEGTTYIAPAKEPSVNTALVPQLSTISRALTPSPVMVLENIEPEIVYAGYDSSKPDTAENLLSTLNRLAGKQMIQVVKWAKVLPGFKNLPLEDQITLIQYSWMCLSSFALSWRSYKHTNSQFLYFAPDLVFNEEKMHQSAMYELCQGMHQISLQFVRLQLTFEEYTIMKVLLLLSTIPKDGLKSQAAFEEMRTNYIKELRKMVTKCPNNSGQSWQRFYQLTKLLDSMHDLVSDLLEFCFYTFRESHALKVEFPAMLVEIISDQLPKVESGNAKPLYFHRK

[4] = target: T1, Glucocorticoid receptor; assay: Effect on human Glucocorticoid receptor (GR) in a whole cell assay to measure functional cellular GR-antagonism (GRAF)
[5] = target: T4, Estrogen receptor (Homo sapiens, UniProt P03372); assay: Displacement of [3H]estradiol from human estrogen receptor alpha; how it was run: as §1
T4 sequence (P03372 whole entry): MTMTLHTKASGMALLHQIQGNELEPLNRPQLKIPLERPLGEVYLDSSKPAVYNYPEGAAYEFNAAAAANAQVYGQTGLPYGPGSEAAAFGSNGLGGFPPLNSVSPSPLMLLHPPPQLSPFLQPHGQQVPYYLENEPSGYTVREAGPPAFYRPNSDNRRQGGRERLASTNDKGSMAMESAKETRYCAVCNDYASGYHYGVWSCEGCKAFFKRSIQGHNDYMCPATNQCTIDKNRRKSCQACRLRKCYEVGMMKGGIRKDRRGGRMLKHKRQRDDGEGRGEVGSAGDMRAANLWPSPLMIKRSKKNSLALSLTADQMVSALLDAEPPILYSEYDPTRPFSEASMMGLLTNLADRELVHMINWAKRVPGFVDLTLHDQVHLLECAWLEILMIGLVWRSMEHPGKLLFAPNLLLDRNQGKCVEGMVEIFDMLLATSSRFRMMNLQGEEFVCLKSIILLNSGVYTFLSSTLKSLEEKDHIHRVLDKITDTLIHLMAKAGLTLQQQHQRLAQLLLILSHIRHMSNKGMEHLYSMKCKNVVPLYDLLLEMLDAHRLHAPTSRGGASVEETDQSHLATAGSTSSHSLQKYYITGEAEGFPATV

[6] = target: T1, Glucocorticoid receptor
[7] = target: T5, Androgen receptor (Homo sapiens, UniProt P10275); assay: Displacement of [3H]mibolerone from human Androgen receptor
T5 sequence (P10275 whole entry): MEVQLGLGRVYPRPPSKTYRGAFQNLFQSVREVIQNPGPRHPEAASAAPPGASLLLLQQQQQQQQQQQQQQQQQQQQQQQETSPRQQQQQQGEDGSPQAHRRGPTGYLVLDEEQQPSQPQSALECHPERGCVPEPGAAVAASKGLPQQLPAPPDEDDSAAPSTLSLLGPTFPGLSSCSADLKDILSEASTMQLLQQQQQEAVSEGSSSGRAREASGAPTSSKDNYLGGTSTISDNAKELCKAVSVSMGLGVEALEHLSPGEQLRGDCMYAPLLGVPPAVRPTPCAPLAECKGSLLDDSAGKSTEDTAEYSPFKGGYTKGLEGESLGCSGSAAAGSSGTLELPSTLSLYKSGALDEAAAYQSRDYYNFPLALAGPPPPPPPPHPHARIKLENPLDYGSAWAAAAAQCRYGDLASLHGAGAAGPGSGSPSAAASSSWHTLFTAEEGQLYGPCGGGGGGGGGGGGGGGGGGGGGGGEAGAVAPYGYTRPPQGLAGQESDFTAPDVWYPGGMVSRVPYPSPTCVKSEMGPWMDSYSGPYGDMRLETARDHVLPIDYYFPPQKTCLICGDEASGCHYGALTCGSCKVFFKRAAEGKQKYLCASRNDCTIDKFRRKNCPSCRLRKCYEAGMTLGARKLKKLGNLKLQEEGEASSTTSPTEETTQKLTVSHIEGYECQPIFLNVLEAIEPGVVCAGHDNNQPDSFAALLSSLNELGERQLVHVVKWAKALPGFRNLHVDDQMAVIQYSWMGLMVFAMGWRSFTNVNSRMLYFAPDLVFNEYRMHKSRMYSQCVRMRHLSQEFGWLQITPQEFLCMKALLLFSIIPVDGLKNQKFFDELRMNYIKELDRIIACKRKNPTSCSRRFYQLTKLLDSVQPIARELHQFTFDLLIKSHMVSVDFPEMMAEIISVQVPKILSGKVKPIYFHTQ

[8] = target: T1, Glucocorticoid receptor; assay: Displacement of [3H]dexamethasone from human Glucocorticoid receptor (GR)
[9] = target: T1, Glucocorticoid receptor; remark: listed apart in the source
[10] = target: T1, Glucocorticoid receptor; remark: listed apart in the source
[11] = target: T1, Glucocorticoid receptor; assay: Displacement of [3H]dexamethasone from human Glucocorticoid receptor (GR); Value ranges from 1428-1433 nM
How it was run: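 Binding to human GR; IC50 reported as the geometric mean of two experiments (three for some values), each run in duplicate, with the range of the experiments given.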

[12] = target: T1, Glucocorticoid receptor; assay: Displacement of [3H]dexamethasone from human Glucocorticoid receptor (GR); […]

Row | SMILES | pIC50 [4] | pIC50 [8] | further results
1 | COc1cccc2c1-c1ccc(NS(C)(=O)=O)c(Br)c1C(c1ccccc1)O2 (centres undefined) | 6.37 |  | pIC50 [1]: 6.28; pIC50 [2]: 5.00; pIC50 [3]: 6.34; pIC50 [5]: 5.64
2 | COc1cccc2c1-c1ccc(NC(=O)c3ccccc3)cc1C(c1ccccc1)O2 (centres undefined) | 6.54 |  | pIC50 [6]: 6.39
3 | COc1cccc2c1-c1ccc(NS(C)(=O)=O)cc1C(c1cccc(C)c1)O2 (centres undefined) | 7.68 | 9.00 | pIC50 [7]: < 5.00; pIC50 [2]: 6.63; pIC50 [3]: 6.48
4 | COc1cccc2c1-c1ccc(NS(C)(=O)=O)cc1C(c1ccc(Oc3ccccc3)cc1)O2 (centres undefined) | 6.07 | 7.20 | 
5 | COc1cccc2c1-c1ccc(NS(C)(=O)=O)cc1C(c1ccsc1)O2 (centres undefined) | 7.37 |  | pIC50 [9]: 7.96
6 | CCCCCC1Oc2cccc(OC)c2-c2ccc(NS(C)(=O)=O)cc21 (centres undefined) |  | 7.68 | 
7 | CNc1cccc(C2Oc3cccc(OC)c3-c3ccc(NS(C)(=O)=O)cc32)c1 (centres undefined) | 6.74 | 7.64 | 
8 | COc1cccc2c1-c1ccc(NS(=O)(=O)c3ccccc3)cc1C(c1ccccc1)O2 (centres undefined) | 6.86 |  | pIC50 [10]: 6.84
9 | COc1cccc2c1-c1ccc(NS(C)(=O)=O)cc1C(c1ccccn1)O2 (centres undefined) |  |  | pIC50 [11]: 5.84
10 | COc1cccc2c1-c1ccc(NS(C)(=O)=O)cc1C(C1CCCCC1)O2 (centres undefined) | 6.20 |  | pIC50 [12]: 7.33
